Assay results: ChEMBL document CHEMBL3112409, “A novel class of ion displacement ligands as antagonists of the αIIbβ3 receptor that limit conformational reorganization of the receptor” (Bioorg Med Chem Lett, 2014)
Values belong to the compound of their own block, whether it stands above or below them. Calls of active or inactive are those of the source. The calls are words filed in the database; no cut-off is given here. Positions of bridges follow the written chain, without caps; N, C: chain ends. Non-standard residues stand in square brackets, D forms with d. Residues, ends and D or L forms follow the SMILES beside them. hArg = N=C(N)NCCCC[C@H](N)C(=O)O; Mpa = O=C(O)CCS

Tests used:
[1] = Antiplatelet activity in platelet (unknown origin) assessed as inhibition of platelet aggregation; type: functional, cell-based
[2] = molecular target: T1, Integrin alpha-IIb/beta-3 (Homo sapiens) (UniProt P05106+P08514); assay: Inhibition of […] receptor (unknown origin) assessed as inhibition of platelet adhesion at 100 uM
[3] = molecular target: T1, Integrin alpha-IIb/beta-3 (Homo sapiens); assay: Inhibition of […] receptor (unknown origin) assessed as inhibition of platelet adhesion at 1 uM
Liver microsome [4] = assay: Intrinsic clearance in human liver microsomes; type: ADME
Summary of the method: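 Liver microsomal stability run in parallel for mouse, rat and human microsomes. Intrinsic clearance reported in μL/min/mg protein, with microsomal half-life in min.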

[5] = Kinetic solubility of the compound at pH 8.5 by CLND method; type: physicochemical; conditions: buffer
[6] = Thermodynamic solubility of the compound at pH 12 by CLND method; type: physicochemical; conditions: buffer
Summary of the method: (§1)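 Triplicate solubility measurements in aqueous buffer at the pH named in each line. Quantified by chemiluminescent nitrogen detection (CLND) and reported in μg/mL. An LC method was also run alongside.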

[7] = Metabolic stability in mouse plasma after 120 mins; type: ADME, cell-free; conditions: read-out: Stability
Summary of the method: (§2)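 Stability in mouse plasma run in triplicate; percent remaining read at 15, 60 and 120 min.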

[8] = Fraction unbound in plasma (unknown origin); type: ADME, cell-free
[9] = Thermodynamic solubility of the compound at pH 8.5 by CLND method; type: physicochemical; conditions: buffer; summary of the method: as §1
[10] = Kinetic solubility of the compound at pH 12 by CLND method; type: physicochemical; conditions: buffer
[11] = Thermodynamic solubility of the compound at pH 6.6 by CLND method; type: physicochemical; conditions: buffer; summary of the method: as §1
[12] = molecular target: Integrin alpha-V/beta-3 (Homo sapiens) (UniProt P05106+P06756); assay: Antagonist activity at alphaVbeta3 receptor (unknown origin); type: protein-complex assay
[13] = Thermodynamic solubility of the compound at pH 7.4 by CLND method; type: physicochemical; conditions: buffer; summary of the method: as §1
[14] = Kinetic solubility of the compound at pH 7.4 by CLND method; type: physicochemical; conditions: buffer
[15] = Fraction unbound in whole blood (unknown origin); type: ADME, tissue-based
hERG (KCNH2) = hERG (KCNH2) (Homo sapiens, UniProt Q12809); assay: Inhibition of human ERG channel at 25 uM
[16] = Kinetic solubility of the compound at pH 6.6 by CLND method; type: physicochemical; conditions: buffer
[17] = Metabolic stability in mouse hepatocytes assessed as compound remaining after 120 mins; type: ADME, cell-based, Hepatocyte; conditions: read-out: Stability
[18] = Metabolic stability in mouse plasma after 15 mins; type: ADME, cell-free; conditions: read-out: Stability; summary of the method: as §2
[19] = Metabolic stability in mouse plasma after 60 mins; type: ADME, cell-free; conditions: read-out: Stability; summary of the method: as §2
[20] = molecular target: T1, Integrin alpha-IIb/beta-3 (Homo sapiens); conditions: 10 uM
[21] = Intrinsic clearance in mouse liver microsomes; type: ADME, Microsome
Liver microsome [22] = assay: Intrinsic clearance in rat liver microsomes; type: ADME
[23] = molecular target: T1, Integrin alpha-IIb/beta-3 (Homo sapiens); assay: Inhibition of […] receptor (unknown origin) assessed as inhibition of platelet adhesion at 50 uM
[24] = Tmax in dog at 26.5 mg/kg, iv; type: ADME, organism-based, Canis lupus familiaris; set-up: dose 26.5 mg/kg, route intravenous; conditions: in vivo
Canis familiaris [25] = assay: Volume of distribution in dog at 53 mg/kg, po; type: ADME, organism-based, Canis lupus familiaris; set-up: dose 53 mg/kg, route oral; conditions: in vivo
Canis familiaris [26] = assay: Volume of distribution in dog at 26.5 mg/kg, po; type: ADME, organism-based, Canis lupus familiaris; set-up: dose 26.5 mg/kg, route oral; conditions: in vivo
[27] = AUC (infinity) in dog at 26.5 mg/kg, po; type: ADME, organism-based, Canis lupus familiaris; set-up: time infinity, dose 26.5 mg/kg, route oral; conditions: plasma
[28] = Elimination half life in dog at 26.5 mg/kg, iv; type: ADME, organism-based, Canis lupus familiaris; set-up: dose 26.5 mg/kg, route intravenous; conditions: in vivo, read-out: beta t1/2
[29] = Cmax in dog at 26.5 mg/kg, iv; type: ADME, organism-based, Canis lupus familiaris; set-up: dose 26.5 mg/kg, route intravenous; conditions: in vivo
[30] = Oral bioavailability in dog at 26.5 to 53 mg/kg; type: ADME, organism-based, Canis lupus familiaris; conditions: in vivo
[31] = AUC (infinity) in dog at 26.5 mg/kg, iv; type: ADME, organism-based, Canis lupus familiaris; set-up: time infinity, dose 26.5 mg/kg, route intravenous; conditions: plasma
[32] = Elimination half life in dog at 53 mg/kg, po; type: ADME, organism-based, Canis lupus familiaris; set-up: dose 53 mg/kg, route oral; conditions: in vivo, read-out: beta t1/2
[33] = Clearance in dog at 53 mg/kg, po; type: ADME, organism-based, Canis lupus familiaris; set-up: dose 53 mg/kg, route oral; conditions: in vivo
[34] = Cmax in dog at 53 mg/kg, po; type: ADME, organism-based, Canis lupus familiaris; set-up: dose 53 mg/kg, route oral; conditions: in vivo
[35] = Volume of distribution in dog at 26.5 mg/kg, iv; type: ADME, organism-based, Canis lupus familiaris; set-up: dose 26.5 mg/kg, route intravenous; conditions: in vivo
[36] = Terminal elimination rate constant in dog at 53 mg/kg, po; type: ADME, organism-based, Canis lupus familiaris; set-up: dose 53 mg/kg, route oral; conditions: in vivo
[37] = Clearance in dog at 26.5 mg/kg, po; type: ADME, organism-based, Canis lupus familiaris; set-up: dose 26.5 mg/kg, route oral; conditions: in vivo
[38] = Elimination half life in dog at 26.5 mg/kg, po; type: ADME, organism-based, Canis lupus familiaris; set-up: dose 26.5 mg/kg, route oral; conditions: in vivo, read-out: beta t1/2
[39] = Tmax in dog at 26.5 mg/kg, po; type: ADME, organism-based, Canis lupus familiaris; set-up: dose 26.5 mg/kg, route oral; conditions: in vivo
[40] = Terminal elimination rate constant in dog at 26.5 mg/kg, po; type: ADME, organism-based, Canis lupus familiaris; set-up: dose 26.5 mg/kg, route oral; conditions: in vivo
[41] = Terminal elimination rate constant in dog at 26.5 mg/kg, iv; type: ADME, organism-based, Canis lupus familiaris; set-up: dose 26.5 mg/kg, route intravenous; conditions: in vivo
[42] = Tmax in dog at 53 mg/kg, po; type: ADME, organism-based, Canis lupus familiaris; set-up: dose 53 mg/kg, route oral; conditions: in vivo
[43] = Clearance in dog at 26.5 mg/kg, iv; type: ADME, organism-based, Canis lupus familiaris; set-up: dose 26.5 mg/kg, route intravenous; conditions: in vivo
[44] = Cmax in dog at 26.5 mg/kg, po; type: ADME, organism-based, Canis lupus familiaris; set-up: dose 26.5 mg/kg, route oral; conditions: in vivo
[45] = AUC (infinity) in dog at 53 mg/kg, po; type: ADME, organism-based, Canis lupus familiaris; set-up: time infinity, dose 53 mg/kg, route oral; conditions: plasma

hERG (KCNH2), sequence (Q12809 whole entry): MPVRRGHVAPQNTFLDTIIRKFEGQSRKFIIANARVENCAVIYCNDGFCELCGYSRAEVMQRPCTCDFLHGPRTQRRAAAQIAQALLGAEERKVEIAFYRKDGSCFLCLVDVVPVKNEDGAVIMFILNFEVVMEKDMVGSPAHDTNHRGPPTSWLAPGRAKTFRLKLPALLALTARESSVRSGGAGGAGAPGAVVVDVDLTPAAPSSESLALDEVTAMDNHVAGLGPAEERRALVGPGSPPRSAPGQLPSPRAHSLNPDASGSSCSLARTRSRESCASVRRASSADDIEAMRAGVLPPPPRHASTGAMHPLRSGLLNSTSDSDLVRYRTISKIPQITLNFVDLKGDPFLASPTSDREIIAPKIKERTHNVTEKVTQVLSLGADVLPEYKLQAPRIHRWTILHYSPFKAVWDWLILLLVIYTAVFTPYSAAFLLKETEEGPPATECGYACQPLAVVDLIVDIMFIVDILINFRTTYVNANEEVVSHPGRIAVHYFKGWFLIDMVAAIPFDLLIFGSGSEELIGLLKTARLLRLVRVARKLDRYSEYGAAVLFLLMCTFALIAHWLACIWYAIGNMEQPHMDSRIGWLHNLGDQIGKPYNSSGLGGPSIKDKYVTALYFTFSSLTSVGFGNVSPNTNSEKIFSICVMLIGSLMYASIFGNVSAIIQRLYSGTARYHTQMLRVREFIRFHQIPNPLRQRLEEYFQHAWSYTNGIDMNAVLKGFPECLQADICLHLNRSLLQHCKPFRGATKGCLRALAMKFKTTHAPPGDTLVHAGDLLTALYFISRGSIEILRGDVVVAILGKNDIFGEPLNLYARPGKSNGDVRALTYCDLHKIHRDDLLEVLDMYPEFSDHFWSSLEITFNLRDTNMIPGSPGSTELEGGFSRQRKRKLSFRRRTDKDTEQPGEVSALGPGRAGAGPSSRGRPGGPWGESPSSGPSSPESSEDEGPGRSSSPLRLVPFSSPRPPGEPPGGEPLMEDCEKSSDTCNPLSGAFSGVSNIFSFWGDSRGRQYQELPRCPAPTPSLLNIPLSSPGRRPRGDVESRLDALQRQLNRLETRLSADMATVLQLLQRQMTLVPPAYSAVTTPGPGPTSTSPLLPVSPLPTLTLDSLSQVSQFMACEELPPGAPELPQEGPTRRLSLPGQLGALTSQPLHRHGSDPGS

Structure (SMILES): NCC(=O)Nc1cc(O)cc(-c2nn3c(=O)cc(N4CCNCC4)nc3s2)c1
IC50 [1]: 0.1 µM
inhibition [3]: 69%

Structure (SMILES): CCc1nn2c(=O)cc(N3CCN(C)CC3)nc2s1
IC50 [1]: > 100 µM
inhibition [2]: 35%

Structure (SMILES): CCc1nn2c(=O)c(F)c(N3CCNCC3)nc2s1
IC50 [1]: 8.3 µM
inhibition [2]: 41%

Structure (SMILES): NCC(=O)Nc1cncc(-c2nn3c(=O)cc(N4CCNCC4)nc3s2)c1 [ZALUNFIBAN]
CLH (Liver microsome [4]): 23.2 µL/min/mg
Kinetic_solubility [5]: > 57.8 µg/mL
Therm_solubility [6]: > 400 µg/mL
remaining at 2 h [7]: 91.7%
Fu [8]: > 30%
Therm_solubility [9]: > 400 µg/mL
Kinetic_solubility [10]: > 57.8 µg/mL
Therm_solubility [11]: 340.4 µg/mL
Activity [12]: inactive
Therm_solubility [13]: 239.5 µg/mL
Kinetic_solubility [14]: > 57.8 µg/mL
Fu [15]: > 85%
inhibition at 25 µM (hERG (KCNH2)): < 5%
Kinetic_solubility [16]: > 57.8 µg/mL
remaining at 2 h [17]: > 95%
IC50 [1]: 0.045 µM
remaining at 0.25 h [18]: 100%
remaining at 1 h [19]: 99.5%
inhibition [3]: 93%

Structure (SMILES): CCCCS(=O)(=O)N[C@@H](Cc1ccc(OCCCCC2CCNCC2)cc1)C(=O)O
inhibition [20]: 88%

Structure (SMILES): CCc1nn2c(=O)cc(N3CCCCC3)nc2s1
IC50 [1]: > 100 µM
inhibition [2]: 23%

Structure (SMILES): NCC(=O)Nc1cccc(-c2nn3c(=O)cc(N4CCNCC4)nc3s2)c1
Kinetic_solubility [5]: 36.1 µg/mL
Therm_solubility [6]: > 400 µg/mL
remaining at 2 h [7]: 84.5%
Therm_solubility [9]: 46.2 µg/mL
Kinetic_solubility [10]: 43.4 µg/mL
Therm_solubility [11]: 41.8 µg/mL
Therm_solubility [13]: 28 µg/mL
CLH [21]: 0.684 µL/min/mg
Kinetic_solubility [14]: 34.6 µg/mL
inhibition at 25 µM (hERG (KCNH2)): < 5%
Kinetic_solubility [16]: 35.8 µg/mL
remaining at 0.25 h [18]: 97.5%
remaining at 1 h [19]: 93.3%
CLH (Liver microsome [22]): 2.83 µL/min/mg
inhibition [3]: 83%

Structure (SMILES): CCc1nn2c(=O)cc(N3CCNCC3)nc2s1
Tmax [24]: 0.175 h
Vd (Canis familiaris [25]): 2.9476 L/kg
Vd (Canis familiaris [26]): 3.4669 L/kg
AUC(0-inf) [27]: 27200 ng·h/mL
half-life [28]: 1.7 h
Cmax [29]: 28800 ng/mL
bioavailability [30]: 92%
AUC(0-inf) [31]: 28000 ng·h/mL
half-life [32]: 1.82 h
CL/F [33]: 18.7 mL/min/kg
Cmax [34]: 11900 ng/mL
Vd [35]: 2.37 L/kg
k el [36]: 0.000107 s⁻¹
CL/F [37]: 16.8 mL/min/kg
half-life [38]: 2.45 h
Tmax [39]: 0.555 h
k el [40]: 8e-05 s⁻¹
IC50 [1]: 4 µM
k el [41]: 0.000113 s⁻¹
Tmax [42]: 0.5 h
clearance [43]: 15.9 mL/min/kg
Cmax [44]: 7800 ng/mL
AUC(0-inf) [45]: 47200 ng·h/mL

Structure (SMILES): CCc1nn2c(=O)cc(N3CCOCC3)nc2s1
IC50 [1]: 49 µM
inhibition [2]: 20%

Further lines, results first:

IC50 [1]: 3 µM
inhibition [2]: 56%
Structure (SMILES): O=c1cc(N2CCNCC2)nc2sc(-c3ccccc3)nn12

IC50 [1]: 0.075 µM
inhibition [3]: 89%
Structure (SMILES): NCC(=O)Nc1cc(CO)cc(-c2nn3c(=O)cc(N4CCNCC4)nc3s2)c1

IC50 [1]: 5.87 µM
inhibition [2]: 66%
Structure (SMILES): C[C@H](N)C(=O)Nc1cccc(-c2nn3c(=O)cc(N4CCNCC4)nc3s2)c1

IC50 [1]: 2 µM
inhibition [23]: 78%
Structure (SMILES): O=C(O)CNc1cccc(-c2nn3c(=O)cc(N4CCNCC4)nc3s2)c1

IC50 [1]: 0.012 µM
Structure (SMILES): N=C(N)NCCCC[C@@H]1NC(=O)CCSSC[C@@H](C(N)=O)NC(=O)[C@@H]2CCCN2C(=O)[C@H](Cc2c[nH]c3ccccc23)NC(=O)[C@H](CC(=O)O)NC(=O)CNC1=O [EPTIFIBATIDE] ([Mpa][hArg]GDWPC-NH2; disulfide 1-7)

IC50 [1]: 80 µM
inhibition [23]: 37%
Structure (SMILES): O=C(O)c1cccc(-c2nn3c(=O)cc(N4CCNCC4)nc3s2)c1

IC50 [1]: 6.5 µM
inhibition [23]: 49%
Structure (SMILES): O=C(O)c1ccc(-c2nn3c(=O)cc(N4CCNCC4)nc3s2)cc1

IC50 [1]: 0.033 µM
inhibition [3]: 98%
Structure (SMILES): NCC(=O)Nc1cc(-c2nn3c(=O)cc(N4CCNCC4)nc3s2)ccn1

IC50 [1]: 4 µM
inhibition [23]: 35%
Structure (SMILES): CC(C)(C)c1nn2c(=O)cc(N3CCNCC3)nc2s1
